ChEMBL document CHEMBL1153580, “Synthesis and pharmacological investigation of 3-(substituted 1-phenylethanone)-4-(substituted phenyl)-1, 2, 3, 4-tetrahydropyrimidine-5-carboxylates” (Eur J Med Chem, 2009)

Tests used:
[1] = test system: Rattus norvegicus; assay: Antihypertensive activity in Norwegian albino rat assessed as inhibition of DOCA salt-induced systolic blood pressure at 10 mg/kg, po after 15 mins by non-invasive tail-cuff method; assay type: functional; conditions: Artery, 0.25 h
[2] = test system: Rattus norvegicus; assay: Antihypertensive activity in Norwegian albino rat assessed as inhibition of DOCA salt-induced systolic blood pressure at 10 mg/kg, po after 240 mins by non-invasive tail-cuff method; assay type: functional; conditions: Artery, 4 h
Outline: (§1)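 Male rats (200–250 g), uninephrectomized under pentobarbital (50 mg/kg i.p.); one week later DOCA s.c. 30–50 mg/kg/week, with 1% w/v NaCl in drinking water. Groups of six, trained in restrainer, tail warmed at 33–34 °C. Compound in 0.5% CMC, 10 mg/kg orally. Systolic pressure read by tail-cuff before dosing and from 1 h after; three readings averaged. ANOVA.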

[3] = test system: Rattus norvegicus; assay: Antihypertensive activity in Norwegian albino rat assessed as inhibition of DOCA salt-induced systolic blood pressure at 10 mg/kg, po after 120 mins by non-invasive tail-cuff method; assay type: functional; conditions: Artery, 2 h; outline: as §1
[4] = test system: Rattus norvegicus; assay: Gastrointestinal toxicity in albino rat assessed as ulcerogenic index at 50 mg/kg, po; assay type: organism-based; set-up: dose 50 mg/kg, route oral; conditions: in vivo
Outline: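 Albino rats (150–200 g), six per group, food but not water withheld 24 h. Compound given p.o. at 50 mg/kg; controls received 1% methyl cellulose. Rats fed 17 h, then killed; stomach opened along greater curvature and examined under 4× magnifier. Lesions scored as large (>2 mm), small (1–2 mm) or punctiform (<1 mm). Severity index = treated mean score minus control mean score.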

[5] = test system: Rattus norvegicus; assay: Antiinflammatory activity in Norwegian albino rat assessed as inhibition of carrageenan-induced paw edema at 100 mg/kg, po after administered 60 mins prior to carrageenan-challenge measured after 1 hr; assay type: functional
Outline: (§2)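 Compound given orally as 100 mg/kg suspension in 0.5% CMC. 60 min later, carrageenan injected sub-plantar into the left hind paw. Paw volume measured within 30 s of injection, then at 1–5 h. % inhibition = [1−(Dt/Dc)]×100, where Dt and Dc are mean relative paw-volume changes in test and control. ANOVA.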

[6] = test system: Rattus norvegicus; assay: Antihypertensive activity in Norwegian albino rat assessed as inhibition of DOCA salt-induced diastolic blood pressure at 10 mg/kg, po after 120 mins by invasive carotid artery cannulation method; assay type: functional; conditions: 2 h
Outline: (§3)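 Male rats (200–250 g), uninephrectomized and given DOCA s.c. (30–50 mg/kg/week) with 1% NaCl drinking water. Anesthetized with pentobarbital (35 mg/kg i.p.); left carotid artery cannulated and exteriorized. After recovery and a baseline reading, compound given orally by feeding needle. Diastolic pressure recorded via transducer at 15, 30, 60, 120 and 180 min. Mean ± S.E.M.; repeated-measures ANOVA.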

[7] = test system: Rattus norvegicus; assay: Antihypertensive activity in Norwegian albino rat assessed as inhibition of DOCA salt-induced systolic blood pressure at 10 mg/kg, po after 360 mins by non-invasive tail-cuff method; assay type: functional; conditions: Artery, 6 h; outline: as §1
[8] = test system: Rattus norvegicus; assay: Antihypertensive activity in Norwegian albino rat assessed as inhibition of DOCA salt-induced diastolic blood pressure at 10 mg/kg, po after 180 mins by invasive carotid artery cannulation method; assay type: functional; conditions: 3 h; outline: as §3
[9] = test system: Rattus norvegicus; assay: Antihypertensive activity in Norwegian albino rat assessed as inhibition of DOCA salt-induced systolic blood pressure at 10 mg/kg, po after 60 mins by non-invasive tail-cuff method; assay type: functional; conditions: Artery, 1 h; outline: as §1
[10] = test system: Rattus norvegicus; assay: Antihypertensive activity in Norwegian albino rat assessed as inhibition of DOCA salt-induced systolic blood pressure at 10 mg/kg, po after 300 mins by non-invasive tail-cuff method; assay type: functional; conditions: Artery, 5 h; outline: as §1
[11] = test system: Rattus norvegicus; assay: Antiinflammatory activity in Norwegian albino rat assessed as inhibition of carrageenan-induced paw edema at 100 mg/kg, po after administered 60 mins prior to carrageenan-challenge measured after 5 hrs; assay type: functional; outline: as §2
[12] = test system: Mus musculus; assay: Analgesic activity against acetic acid-induced writhing in Swiss albino mouse assessed as protection at 20 mg/kg, po; assay type: functional
Outline: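 Swiss albino mice (25–30 g), six per group, habituated 30 min individually in the test cage. Compound in 1% CMC given p.o. at 20 mg/kg. 1 h later, acetic acid injected i.p.; writhes (arching of back, body elongation, hind-limb extension) counted 5–15 min after injection. % inhibition = (n−n′)/n×100, where n and n′ are mean writhes in control and test.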

[13] = test system: Rattus norvegicus; assay: Antihypertensive activity in Norwegian albino rat assessed as inhibition of DOCA salt-induced diastolic blood pressure at 10 mg/kg, po after 240 mins by invasive carotid artery cannulation method; assay type: functional; conditions: 4 h
[14] = test system: Rattus norvegicus; assay: Antihypertensive activity in Norwegian albino rat assessed as inhibition of DOCA salt-induced systolic blood pressure at 10 mg/kg, po after 420 mins by non-invasive tail-cuff method; assay type: functional; conditions: Artery, 7 h; outline: as §1
[15] = test system: Rattus norvegicus; assay: Antihypertensive activity in Norwegian albino rat assessed as inhibition of DOCA salt-induced diastolic blood pressure at 10 mg/kg, po after 60 mins by invasive carotid artery cannulation method; assay type: functional; conditions: 1 h; outline: as §3
[16] = test system: Rattus norvegicus; assay: Antihypertensive activity in Norwegian albino rat assessed as inhibition of DOCA salt-induced diastolic blood pressure at 10 mg/kg, po after 30 mins by invasive carotid artery cannulation method; assay type: functional; conditions: 0.5 h; outline: as §3
[17] = test system: Rattus norvegicus; assay: Antihypertensive activity in Norwegian albino rat assessed as inhibition of DOCA salt-induced systolic blood pressure at 10 mg/kg, po after 30 mins by non-invasive tail-cuff method; assay type: functional; conditions: Artery, 0.5 h
[18] = test system: Rattus norvegicus; assay: Antihypertensive activity in Norwegian albino rat assessed as inhibition of DOCA salt-induced systolic blood pressure at 10 mg/kg, po after 480 mins by non-invasive tail-cuff method; assay type: functional; conditions: Artery, 8 h; outline: as §1
[19] = test system: Rattus norvegicus; assay: Antiinflammatory activity in Norwegian albino rat assessed as inhibition of carrageenan-induced paw edema at 100 mg/kg, po after administered 60 mins prior to carrageenan-challenge measured after 3 hrs; assay type: functional; outline: as §2
[20] = test system: Rattus norvegicus; assay: Antihypertensive activity in Norwegian albino rat assessed as inhibition of DOCA salt-induced systolic blood pressure at 10 mg/kg, po after 180 mins by non-invasive tail-cuff method; assay type: functional; conditions: Artery, 3 h; outline: as §1
[21] = test system: Rattus norvegicus; assay: Antihypertensive activity in Norwegian albino rat assessed as inhibition of DOCA salt-induced diastolic blood pressure at 10 mg/kg, po after 15 mins by invasive carotid artery cannulation method; assay type: functional; conditions: 0.25 h; outline: as §3

Structure (SMILES) | inhibition in vivo at 10 mg/kg [1] | inhibition in vivo at 10 mg/kg [2] | inhibition in vivo at 10 mg/kg [3] | UI [4] | inhibition in vivo at 100 mg/kg [5] | inhibition in vivo at 10 mg/kg [6] | inhibition in vivo at 10 mg/kg [7] | inhibition in vivo at 10 mg/kg [8] | inhibition in vivo at 10 mg/kg [9] | inhibition in vivo at 10 mg/kg [10] | inhibition in vivo at 100 mg/kg [11] | Activity [12] | inhibition in vivo at 10 mg/kg [13] | inhibition in vivo at 10 mg/kg [14] | inhibition in vivo at 10 mg/kg [15] | inhibition in vivo at 10 mg/kg [16] | inhibition in vivo at 10 mg/kg [17] | inhibition in vivo at 10 mg/kg [18] | inhibition in vivo at 100 mg/kg [19] | inhibition in vivo at 10 mg/kg [20] | also measured
CCOC(=O)C1=C(C)NC(OC)N(CC(=O)c2ccc(Cl)cc2)C1c1ccc(O)cc1 (stereo unspecified) | 1% | 36.7% | 23.1% | 0.45 | 36.6% | 30.1% | 42% | 38.3% | 15.1% | 39.6% | 42% | 45.66% | 47.8% | 44% | 22.5% | 10.3% | 6.36% | 45.5% | 38.8% | 28.4% | inhibition in vivo at 10 mg/kg [21]: 1.43%
CCOC(=O)C1=C(C)NC(OC)N(CC(=O)c2ccc(OC)cc2)C1c1ccc(OC)cc1 (stereo unspecified) | 1.57% | 36% | 21.6% | 0.2 | 37.7% | 31.1% | 41.9% | 39.4% | 15.1% | 40.1% | 47.2% | 51.33% | 48.8% | 46.5% | 23.5% | 12.1% | 6.58% | 48.6% | 39.8% | 27.8% | inhibition in vivo at 10 mg/kg [21]: 3.33%
CCOC(=O)C1=C(C)NC(OC)N(CC(=O)c2ccc(OC)cc2)C1c1ccc(C)cc1 (stereo unspecified) | 1.82% | 36.9% | 24% | 0.56 | 38.8% | 30% | 42% | 37.6% | 14.7% | 39.6% | 42% | 43.33% | 47.9% | 44% | 22.5% | 11.5% | 11.1% | 46.3% | 39.8% | 28.1% | inhibition in vivo at 10 mg/kg [21]: 3.12%
CCOC(=O)C1=C(C)NC(OC)N(CC(=O)c2ccc(Cl)cc2)C1c1ccc(OC)cc1 (stereo unspecified) | 1.57% | 36% | 23.8% | 0.45 | 37.8% | 30.1% | 42.9% | 37.9% | 18.2% | 41.4% | 42% | 49.56% | 47.7% | 49.4% | 23.5% | 10.1% | 6.58% | 51.9% | 39.5% | 28% | inhibition in vivo at 10 mg/kg [21]: 1.79%
CCOC(=O)C1=C(C)NC(OC)N(CC(=O)c2ccc(Cl)cc2)C1c1ccc(C)cc1 (stereo unspecified) | 1.61% | 36.8% | 24% | 0.76 | 37.1% | 30.4% | 42% | 37.8% | 13.8% | 39.5% | 47.3% | 53.17% | 47.8% | 44% | 22.5% | 10.5% | 11.1% | 45.7% | 38.8% | 28% | inhibition in vivo at 10 mg/kg [21]: 2.35%
CCOC(=O)C1=C(C)NC(OC)N(CC(=O)c2ccccc2)C1c1ccc(OC)cc1 (stereo unspecified) | 1.57% | 36% | 20.4% | 0.75 | 38.8% | 30.9% | 42.9% | 37.9% | 13.7% | 41.4% | 52.6% | 59.76% | 48.2% | 45% | 22.9% | 10.6% | 6.58% | 45.9% | 40.5% | 28% | inhibition in vivo at 10 mg/kg [21]: 2.3%
